Source: ChEMBL document CHEMBL1667769, “Sodium [2'-[(cyclopropanecarbonyl-ethyl-amino)-methyl]-4'-(6-ethoxy-pyridin-3-yl)-6-methoxy-biphenyl-3-yl]-acetate (AM432): a potent, selective prostaglandin D2 receptor antagonist” (Bioorg Med Chem Lett, 2011)
Activity calls are given as the source filed them. The calls are words filed in the database; no cut-off is given here.

Columns and labels:
[1] = molecular target: T1, Prostaglandin D2 receptor 2 (Homo sapiens, UniProt Q9Y5Y4); experiment: Displacement of [3H]PGD2 from human CRTh2 receptor expressed in 293 cells by liquid scintillation counting; format: cell-based, HEK293
T1 sequence (Q9Y5Y4 whole entry): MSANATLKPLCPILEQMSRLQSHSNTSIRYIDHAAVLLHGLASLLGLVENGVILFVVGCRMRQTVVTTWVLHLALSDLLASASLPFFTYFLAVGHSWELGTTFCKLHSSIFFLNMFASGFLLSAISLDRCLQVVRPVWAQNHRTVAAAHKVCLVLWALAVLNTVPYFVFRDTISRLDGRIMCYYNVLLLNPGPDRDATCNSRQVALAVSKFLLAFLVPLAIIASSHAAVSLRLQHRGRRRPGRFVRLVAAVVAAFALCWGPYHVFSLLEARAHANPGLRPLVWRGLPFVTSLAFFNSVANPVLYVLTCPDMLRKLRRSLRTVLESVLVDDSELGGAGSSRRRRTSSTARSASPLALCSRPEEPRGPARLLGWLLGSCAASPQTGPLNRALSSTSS
How it was run: (§1)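 Membranes from 293 cells stably expressing human DP₂ incubated with [³H]-PGD₂ and increasing compound concentrations. Membranes harvested and washed; bound [³H]-PGD₂ counted. IC₅₀ taken as concentration giving 50% inhibition of binding. Run without and with 0.2% human serum albumin. Values averaged from three experiments (five for the lead).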

[2] = molecular target: T1, Prostaglandin D2 receptor 2; experiment: Displacement of [3H]PGD2 from human CRTh2 receptor expressed in 293 cells by liquid scintillation counting in presence of 0.2 % HSA; format: cell-based, HEK293; how it was run: as §1
hERG (KCNH2) = hERG (KCNH2) (Homo sapiens, UniProt Q12809); experiment: Inhibition of human ERG at 10 uM by patch-clamp analysis
Cytochrome P450 3A4 = Cytochrome P450 3A4 (Homo sapiens, UniProt P08684); experiment: Inhibition of human CYP3A4; format: ADME
Cytochrome P450 2C9 = Cytochrome P450 2C9 (Homo sapiens, UniProt P11712); experiment: Inhibition of human CYP2C9; format: ADME
Cytochrome P450 2C19 = Cytochrome P450 2C19 (Homo sapiens, UniProt P33261); experiment: Inhibition of human CYP2C19; format: ADME
Cytochrome P450 2D6 = Cytochrome P450 2D6 (Homo sapiens, UniProt P10635); experiment: Inhibition of human CYP2D6; format: ADME
Cytochrome P450 1A2 = molecular target: T2, Cytochrome P450 1A2 (Homo sapiens, UniProt P05177); experiment: Inhibition of human CYP1A2; format: ADME
T2 sequence (P05177 whole entry): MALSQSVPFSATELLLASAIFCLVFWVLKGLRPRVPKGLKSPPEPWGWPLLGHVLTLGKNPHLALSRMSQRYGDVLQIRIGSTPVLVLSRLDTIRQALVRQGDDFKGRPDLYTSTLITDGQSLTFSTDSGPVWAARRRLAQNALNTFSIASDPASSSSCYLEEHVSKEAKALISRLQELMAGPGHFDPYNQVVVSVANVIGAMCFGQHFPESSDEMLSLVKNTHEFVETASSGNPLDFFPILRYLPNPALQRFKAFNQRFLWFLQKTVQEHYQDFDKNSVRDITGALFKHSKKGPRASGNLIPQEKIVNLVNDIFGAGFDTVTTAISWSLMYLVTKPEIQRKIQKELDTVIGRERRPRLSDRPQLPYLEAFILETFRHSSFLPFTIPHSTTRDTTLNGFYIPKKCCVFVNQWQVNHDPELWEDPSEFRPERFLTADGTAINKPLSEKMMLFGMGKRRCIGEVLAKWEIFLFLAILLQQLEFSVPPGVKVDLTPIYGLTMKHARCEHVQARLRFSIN

[3] = molecular target: Prostaglandin G/H synthase 1 (Homo sapiens, UniProt P23219); experiment: Inhibition of COX-1
[4] = molecular target: T3, Prostaglandin G/H synthase 2 (Homo sapiens, UniProt P35354); experiment: Inhibition of COX-2
T3 sequence (P35354 whole entry): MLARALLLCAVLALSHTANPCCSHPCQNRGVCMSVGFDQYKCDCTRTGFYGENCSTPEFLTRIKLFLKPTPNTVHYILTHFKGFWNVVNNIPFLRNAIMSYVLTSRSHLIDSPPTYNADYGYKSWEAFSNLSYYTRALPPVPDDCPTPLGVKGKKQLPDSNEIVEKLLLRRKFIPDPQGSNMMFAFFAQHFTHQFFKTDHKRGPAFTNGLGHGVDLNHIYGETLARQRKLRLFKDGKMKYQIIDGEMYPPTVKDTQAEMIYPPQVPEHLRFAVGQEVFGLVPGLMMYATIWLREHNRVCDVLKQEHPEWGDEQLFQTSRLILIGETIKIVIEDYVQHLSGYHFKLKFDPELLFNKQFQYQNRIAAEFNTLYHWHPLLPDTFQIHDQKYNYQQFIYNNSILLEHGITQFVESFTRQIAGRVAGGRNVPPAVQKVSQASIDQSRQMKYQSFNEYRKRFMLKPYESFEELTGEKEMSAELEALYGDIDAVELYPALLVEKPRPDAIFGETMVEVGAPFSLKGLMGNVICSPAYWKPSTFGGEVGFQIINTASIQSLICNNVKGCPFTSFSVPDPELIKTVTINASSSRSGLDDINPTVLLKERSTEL

[5] = molecular target: T4, Peroxisome proliferator-activated receptor alpha (Homo sapiens, UniProt Q07869); experiment: Inhibition of PPAR alpha
T4 sequence (Q07869 whole entry): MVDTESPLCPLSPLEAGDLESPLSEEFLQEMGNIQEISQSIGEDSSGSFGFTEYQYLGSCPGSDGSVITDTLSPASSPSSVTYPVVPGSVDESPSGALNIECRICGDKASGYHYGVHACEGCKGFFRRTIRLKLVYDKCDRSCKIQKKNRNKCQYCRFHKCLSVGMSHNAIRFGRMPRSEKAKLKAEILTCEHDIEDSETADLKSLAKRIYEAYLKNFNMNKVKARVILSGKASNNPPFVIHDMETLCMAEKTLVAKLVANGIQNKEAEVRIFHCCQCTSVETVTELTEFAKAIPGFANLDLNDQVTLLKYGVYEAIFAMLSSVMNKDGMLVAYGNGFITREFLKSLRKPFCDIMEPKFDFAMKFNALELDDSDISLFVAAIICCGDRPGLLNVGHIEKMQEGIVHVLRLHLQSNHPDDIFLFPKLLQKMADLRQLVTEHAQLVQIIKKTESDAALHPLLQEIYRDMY

[6] = molecular target: Peroxisome proliferator-activated receptor delta (Homo sapiens, UniProt Q03181); experiment: Inhibition of PPAR beta
[7] = molecular target: Peroxisome proliferator-activated receptor gamma (Homo sapiens, UniProt P37231); experiment: Inhibition of PPAR gamma
[8] = molecular target: T5, Prostaglandin D2 receptor (Homo sapiens, UniProt Q13258); experiment: Displacement of [3H]PGD2 from DP1 in human platelet membrane; format: cell membranes
T5 sequence (Q13258 whole entry): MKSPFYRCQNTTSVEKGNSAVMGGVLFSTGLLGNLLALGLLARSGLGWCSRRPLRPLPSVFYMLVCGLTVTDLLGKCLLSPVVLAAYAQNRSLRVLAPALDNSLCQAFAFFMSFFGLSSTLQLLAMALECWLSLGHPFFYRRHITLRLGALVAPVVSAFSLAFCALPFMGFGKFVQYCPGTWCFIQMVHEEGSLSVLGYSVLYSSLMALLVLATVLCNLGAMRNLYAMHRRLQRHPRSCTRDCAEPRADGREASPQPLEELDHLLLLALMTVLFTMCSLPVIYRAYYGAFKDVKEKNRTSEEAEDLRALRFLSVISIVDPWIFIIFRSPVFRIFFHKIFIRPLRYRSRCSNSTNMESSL
How it was run: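 Human DP₁ binding using ³H-PGD₂ and human platelet membranes.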

Thromboxane A2 receptor = molecular target: T6, Thromboxane A2 receptor (Homo sapiens, UniProt P21731); experiment: Displacement of [3H]SQ-29548 from TP receptor in human platelet membrane; format: cell membranes
T6 sequence (P21731 whole entry): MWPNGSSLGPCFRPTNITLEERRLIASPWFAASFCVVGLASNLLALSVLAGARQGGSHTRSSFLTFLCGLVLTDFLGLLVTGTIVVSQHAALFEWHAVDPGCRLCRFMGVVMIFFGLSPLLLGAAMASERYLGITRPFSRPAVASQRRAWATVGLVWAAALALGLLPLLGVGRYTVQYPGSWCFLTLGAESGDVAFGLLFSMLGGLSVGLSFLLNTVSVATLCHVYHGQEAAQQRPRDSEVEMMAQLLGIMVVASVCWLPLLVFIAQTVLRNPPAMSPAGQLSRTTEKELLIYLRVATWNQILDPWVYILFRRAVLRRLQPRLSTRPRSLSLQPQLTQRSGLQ
How it was run: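 Human TP binding using human platelet membranes and ³H-SQ-29548.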

Prostacyclin receptor = Prostacyclin receptor (Homo sapiens, UniProt P43119); experiment: Displacement of [3H]iloprost from IP receptor in human 293 cell membrane; format: cell membranes
How it was run: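 Human IP binding using hIP/293 membranes and ³H-iloprost.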

Mus musculus [9] = experiment: Antiallergic activity in BALB/c mouse assessed as reduction in ovalbumin-induced increase in nasal rubs at 10 mg/kg, po administered 21 to 25 days after ovalbumin challenge followed by intranasal ovalbumin challenge measured for 8 mins of post dose; format: functional, organism-based; set-up: dose 10 mg/kg
Mus musculus [10] = experiment: Antiallergic activity in BALB/c mouse assessed as reduction in ovalbumin-induced increase in nasal sneezes at 10 mg/kg, po administered 21 to 25 days after ovalbumin challenge followed by intranasal ovalbumin challenge measured for 8 mins of post dose; format: functional, organism-based; set-up: dose 10 mg/kg
Mus musculus [11] = experiment: Antiinflammatory activity against cigarette smoke-induced lung inflammation in BALB/c mouse assessed as reduction in bronchoalveolar lavage fluid neutrophils at 50 mg/kg, po for 2 days; format: functional, organism-based; set-up: dose 50 mg/kg
How it was run: (§2)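 Mice exposed to cigarette smoke. Oral dosing at 10 or 50 mg/kg, or 0.5% methylcellulose vehicle, on days −1 through 2. On day 3, euthanized by isoflurane inhalation, then bronchoalveolar lavage with differential counts of neutrophils, lymphocytes and macrophages.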

Mus musculus [12] = experiment: Antiinflammatory activity against cigarette smoke-induced lung inflammation in BALB/c mouse assessed as reduction in bronchoalveolar lavage fluid lymphocytes at 50 mg/kg, po for 2 days; format: functional, organism-based; set-up: dose 50 mg/kg; how it was run: as §2
Mus musculus [13] = experiment: Antiinflammatory activity against cigarette smoke-induced lung inflammation in BALB/c mouse assessed as reduction in bronchoalveolar lavage fluid macrophages at 50 mg/kg, po for 2 days; format: functional, organism-based; set-up: dose 50 mg/kg; how it was run: as §2
Mus musculus [14] = experiment: Antiinflammatory activity against cigarette smoke-induced lung inflammation in BALB/c mouse assessed as reduction in bronchoalveolar lavage fluid neutrophils at 10 mg/kg, po for 2 days; format: functional, organism-based; set-up: dose 10 mg/kg; how it was run: as §2
Mus musculus [15] = experiment: Antiinflammatory activity against cigarette smoke-induced lung inflammation in BALB/c mouse assessed as reduction in bronchoalveolar lavage fluid lymphocytes at 10 mg/kg, po for 2 days; format: functional, organism-based; set-up: dose 10 mg/kg; how it was run: as §2
Mus musculus [16] = experiment: Antiinflammatory activity against cigarette smoke-induced lung inflammation in BALB/c mouse assessed as reduction in bronchoalveolar lavage fluid macrophages at 10 mg/kg, po for 2 days; format: functional, organism-based; set-up: dose 10 mg/kg; how it was run: as §2
Canis familiaris = experiment: AUC in dog at 2.5 mg/kg, po or 2 mg/kg, iv; conditions: in vivo
[17] = Cmax in dog at 2.5 mg/kg, po or 2 mg/kg, iv; conditions: in vivo
[18] = Half life in dog at 2.5 mg/kg, po or 2 mg/kg, iv; conditions: in vivo
[19] = Clearance in dog at 2.5 mg/kg, po or 2 mg/kg, iv; conditions: in vivo

Sequence of Cytochrome P450 2C9 (P11712 whole entry): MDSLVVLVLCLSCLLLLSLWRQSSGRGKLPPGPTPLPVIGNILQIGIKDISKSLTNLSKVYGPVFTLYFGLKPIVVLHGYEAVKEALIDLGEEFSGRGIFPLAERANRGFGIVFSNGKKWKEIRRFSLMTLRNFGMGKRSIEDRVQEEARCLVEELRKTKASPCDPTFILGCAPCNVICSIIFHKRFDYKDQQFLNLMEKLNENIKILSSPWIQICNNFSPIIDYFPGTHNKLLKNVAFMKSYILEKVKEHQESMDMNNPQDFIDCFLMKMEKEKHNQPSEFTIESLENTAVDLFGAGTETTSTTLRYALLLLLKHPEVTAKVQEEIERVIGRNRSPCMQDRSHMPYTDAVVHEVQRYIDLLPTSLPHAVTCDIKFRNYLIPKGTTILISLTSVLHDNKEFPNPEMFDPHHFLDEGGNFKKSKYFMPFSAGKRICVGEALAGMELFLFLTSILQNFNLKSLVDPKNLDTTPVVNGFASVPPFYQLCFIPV
Sequence of Prostacyclin receptor (P43119 whole entry): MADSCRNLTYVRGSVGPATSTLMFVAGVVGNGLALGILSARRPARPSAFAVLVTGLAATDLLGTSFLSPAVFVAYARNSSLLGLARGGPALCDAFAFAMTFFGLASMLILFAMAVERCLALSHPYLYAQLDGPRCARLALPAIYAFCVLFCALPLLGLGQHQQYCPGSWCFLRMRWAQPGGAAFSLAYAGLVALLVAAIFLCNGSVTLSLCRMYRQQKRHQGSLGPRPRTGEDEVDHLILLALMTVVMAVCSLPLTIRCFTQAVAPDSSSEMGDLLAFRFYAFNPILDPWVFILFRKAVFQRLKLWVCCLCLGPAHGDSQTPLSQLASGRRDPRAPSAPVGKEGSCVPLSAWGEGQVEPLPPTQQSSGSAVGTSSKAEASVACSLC
Sequence of Peroxisome proliferator-activated receptor delta (Q03181 whole entry, looked up): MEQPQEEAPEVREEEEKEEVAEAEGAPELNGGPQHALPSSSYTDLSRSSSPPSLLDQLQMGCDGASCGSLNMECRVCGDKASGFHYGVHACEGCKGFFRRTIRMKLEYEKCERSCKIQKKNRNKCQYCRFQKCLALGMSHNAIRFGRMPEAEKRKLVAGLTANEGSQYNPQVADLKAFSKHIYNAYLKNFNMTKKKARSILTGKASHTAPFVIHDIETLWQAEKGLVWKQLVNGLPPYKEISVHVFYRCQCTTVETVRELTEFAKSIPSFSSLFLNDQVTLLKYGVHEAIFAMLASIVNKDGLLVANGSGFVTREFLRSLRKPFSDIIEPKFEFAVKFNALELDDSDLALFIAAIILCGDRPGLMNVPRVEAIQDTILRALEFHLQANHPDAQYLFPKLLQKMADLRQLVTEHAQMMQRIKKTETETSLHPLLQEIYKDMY
Sequence of Cytochrome P450 2D6 (P10635 whole entry): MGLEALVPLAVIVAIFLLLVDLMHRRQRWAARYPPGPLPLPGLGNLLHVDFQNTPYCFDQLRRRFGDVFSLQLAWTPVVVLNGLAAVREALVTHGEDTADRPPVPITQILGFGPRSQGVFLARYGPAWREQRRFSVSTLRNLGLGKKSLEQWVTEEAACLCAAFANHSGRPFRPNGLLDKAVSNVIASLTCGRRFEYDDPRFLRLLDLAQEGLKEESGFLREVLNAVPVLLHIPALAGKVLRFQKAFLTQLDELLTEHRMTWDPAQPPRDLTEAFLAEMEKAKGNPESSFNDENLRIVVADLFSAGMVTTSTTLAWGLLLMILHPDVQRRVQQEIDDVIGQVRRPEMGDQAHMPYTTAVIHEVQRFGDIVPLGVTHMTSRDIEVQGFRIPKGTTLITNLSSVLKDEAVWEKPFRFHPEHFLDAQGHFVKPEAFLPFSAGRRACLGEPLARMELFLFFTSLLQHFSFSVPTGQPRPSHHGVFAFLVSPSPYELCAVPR
Sequence of hERG (KCNH2) (Q12809 whole entry): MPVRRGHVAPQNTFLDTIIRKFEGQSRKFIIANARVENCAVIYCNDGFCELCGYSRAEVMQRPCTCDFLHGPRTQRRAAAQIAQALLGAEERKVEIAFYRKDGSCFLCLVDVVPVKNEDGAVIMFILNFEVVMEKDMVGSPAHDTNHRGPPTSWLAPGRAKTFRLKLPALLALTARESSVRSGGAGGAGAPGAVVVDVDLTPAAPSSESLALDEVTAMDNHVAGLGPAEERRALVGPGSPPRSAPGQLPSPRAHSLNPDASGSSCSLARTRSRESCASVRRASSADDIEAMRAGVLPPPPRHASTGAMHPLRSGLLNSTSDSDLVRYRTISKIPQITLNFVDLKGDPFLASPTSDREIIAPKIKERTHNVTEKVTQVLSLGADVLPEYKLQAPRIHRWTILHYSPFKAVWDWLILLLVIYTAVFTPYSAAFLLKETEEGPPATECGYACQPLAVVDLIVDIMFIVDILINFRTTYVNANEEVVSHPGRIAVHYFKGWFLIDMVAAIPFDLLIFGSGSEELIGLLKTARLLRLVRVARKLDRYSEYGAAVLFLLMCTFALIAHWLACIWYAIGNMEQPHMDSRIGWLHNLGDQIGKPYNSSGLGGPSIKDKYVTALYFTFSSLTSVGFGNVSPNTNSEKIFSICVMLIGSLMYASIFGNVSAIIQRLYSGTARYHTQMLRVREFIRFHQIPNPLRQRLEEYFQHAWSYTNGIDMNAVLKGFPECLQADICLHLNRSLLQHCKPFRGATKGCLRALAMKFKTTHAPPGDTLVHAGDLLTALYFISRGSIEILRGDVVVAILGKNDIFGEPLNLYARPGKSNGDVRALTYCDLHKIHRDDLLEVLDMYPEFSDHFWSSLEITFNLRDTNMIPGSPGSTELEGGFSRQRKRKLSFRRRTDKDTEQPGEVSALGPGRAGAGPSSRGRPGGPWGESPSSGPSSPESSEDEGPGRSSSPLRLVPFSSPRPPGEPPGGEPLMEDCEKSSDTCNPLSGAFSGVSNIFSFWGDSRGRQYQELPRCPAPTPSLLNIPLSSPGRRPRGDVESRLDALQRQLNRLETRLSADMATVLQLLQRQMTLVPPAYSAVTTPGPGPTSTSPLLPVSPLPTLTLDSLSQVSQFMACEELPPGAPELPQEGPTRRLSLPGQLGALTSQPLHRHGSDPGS
Sequence of Cytochrome P450 2C19 (P33261 whole entry): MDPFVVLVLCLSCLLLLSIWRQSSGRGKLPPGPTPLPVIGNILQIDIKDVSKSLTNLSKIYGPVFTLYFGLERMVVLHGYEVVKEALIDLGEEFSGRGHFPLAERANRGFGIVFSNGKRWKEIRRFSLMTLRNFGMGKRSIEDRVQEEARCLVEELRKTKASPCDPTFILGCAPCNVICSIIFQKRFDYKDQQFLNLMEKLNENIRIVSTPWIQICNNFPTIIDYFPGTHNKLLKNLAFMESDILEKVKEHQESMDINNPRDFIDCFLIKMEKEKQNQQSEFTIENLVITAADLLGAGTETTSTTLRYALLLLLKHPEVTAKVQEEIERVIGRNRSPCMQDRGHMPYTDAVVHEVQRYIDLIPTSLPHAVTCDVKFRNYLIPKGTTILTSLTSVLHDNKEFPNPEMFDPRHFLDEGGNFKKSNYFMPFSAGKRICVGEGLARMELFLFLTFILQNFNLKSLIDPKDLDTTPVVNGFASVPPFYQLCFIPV
Sequence of Cytochrome P450 3A4 (P08684 whole entry): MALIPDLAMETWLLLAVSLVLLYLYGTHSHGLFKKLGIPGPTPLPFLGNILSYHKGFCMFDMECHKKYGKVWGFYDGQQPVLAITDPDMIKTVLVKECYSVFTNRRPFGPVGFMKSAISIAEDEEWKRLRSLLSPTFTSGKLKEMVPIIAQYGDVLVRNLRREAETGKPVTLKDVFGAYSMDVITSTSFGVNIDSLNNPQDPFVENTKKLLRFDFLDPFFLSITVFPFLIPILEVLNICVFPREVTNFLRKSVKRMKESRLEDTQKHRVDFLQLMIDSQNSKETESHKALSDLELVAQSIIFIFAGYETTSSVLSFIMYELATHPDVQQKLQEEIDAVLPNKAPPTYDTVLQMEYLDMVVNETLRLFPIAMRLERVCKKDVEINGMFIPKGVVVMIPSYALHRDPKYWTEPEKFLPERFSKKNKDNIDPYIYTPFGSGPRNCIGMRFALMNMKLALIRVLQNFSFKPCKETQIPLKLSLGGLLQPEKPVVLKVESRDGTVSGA
Sequence of Prostaglandin G/H synthase 1 (P23219 whole entry): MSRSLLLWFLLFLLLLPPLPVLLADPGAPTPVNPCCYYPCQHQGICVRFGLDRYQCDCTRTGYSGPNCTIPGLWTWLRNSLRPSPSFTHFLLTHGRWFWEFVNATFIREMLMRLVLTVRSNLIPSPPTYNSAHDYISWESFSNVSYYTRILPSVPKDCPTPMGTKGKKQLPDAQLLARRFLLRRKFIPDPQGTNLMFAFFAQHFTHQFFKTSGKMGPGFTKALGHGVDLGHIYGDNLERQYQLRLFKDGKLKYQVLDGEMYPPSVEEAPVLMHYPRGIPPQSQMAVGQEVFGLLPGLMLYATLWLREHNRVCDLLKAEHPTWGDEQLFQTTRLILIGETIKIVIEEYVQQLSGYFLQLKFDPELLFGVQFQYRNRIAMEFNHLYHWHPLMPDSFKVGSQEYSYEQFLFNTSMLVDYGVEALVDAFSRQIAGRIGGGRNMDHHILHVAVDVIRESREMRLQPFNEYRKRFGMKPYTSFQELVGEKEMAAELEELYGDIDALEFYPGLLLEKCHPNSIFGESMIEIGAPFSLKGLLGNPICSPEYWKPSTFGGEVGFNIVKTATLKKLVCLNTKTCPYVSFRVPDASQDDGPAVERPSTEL

Compound: CCN(Cc1cc(C(=O)O)ccc1-c1cc(CC(=O)O)ccc1OC)C(=O)OCc1ccccc1
- IC50 [1]: 8 nM
- IC50 [2]: 254 nM

Compound: CCN(Cc1cc(-c2ncc(OC)cn2)ccc1-c1cc(CC(=O)O)ccc1OC)C(=O)C1CC1
- IC50 [1]: 27 nM
- IC50 [2]: 107 nM

Compound: CCN(Cc1cc(S(C)(=O)=O)ccc1-c1cc(CC(=O)O)ccc1OC)C(=O)OCc1ccccc1
- IC50 [1]: 5 nM
- IC50 [2]: 7 nM

Compound: CCN(Cc1cc(F)ccc1-c1cc(CC(=O)O)ccc1OC)C(=O)OCc1ccccc1
- IC50 [1]: 1 nM
- IC50 [2]: 9 nM

Compound: CCOc1ccc(-c2ccc(-c3cc(CC(=O)[O-])ccc3OC)c(CN(CC)C(=O)C3CC3)c2)cn1.[Na+]
- inhibition at 10 µM (hERG (KCNH2)): 11%
- IC50 [1]: 6 nM
- IC50 [2]: 31 nM
- IC50 (Cytochrome P450 3A4): > 50 µM
- IC50 (Cytochrome P450 2C9): > 50 µM
- IC50 (Cytochrome P450 2C19): > 50 µM
- IC50 (Cytochrome P450 2D6): > 50 µM
- IC50 (Cytochrome P450 1A2): > 50 µM
- IC50 [3]: > 100 µM
- IC50 [4]: > 100 µM
- IC50 [5]: > 250 µM
- IC50 [6]: > 250 µM
- IC50 [7]: > 250 µM
- IC50 [8]: 26.7 µM
- IC50 (Thromboxane A2 receptor): > 100 µM
- IC50 (Prostacyclin receptor): > 100 µM
- Activity (Mus musculus [9]): Active
- Activity (Mus musculus [10]): Active
- Activity (Mus musculus [11]): Active
- Activity (Mus musculus [12]): Active
- Activity (Mus musculus [13]): Active
- Activity (Mus musculus [14]): Active
- Activity (Mus musculus [15]): inactive
- Activity (Mus musculus [16]): inactive
- AUC (Canis familiaris): 87 µg/mL
- Cmax [17]: 30 µM
- half-life [18]: 360 min
- clearance [19]: 0.5 mL/min/kg
